# Reference: publication PMC11364305 (Annals of African Medicine, 2024)
# Entries after “also recorded” stand apart in the source; their conditions may differ. Read-outs that look alike come from different tables or passages of the source.
# Columns and labels:
# [1] = system: C. neoformans (clinical isolate CN); assay: Broth microdilution MIC/MFC, clinical isolate CN; type: cell-based; settings: Cryptococcus neoformans
# C. neoformans MTCC4424 [2] = assay: Disc diffusion assay, MTCC4424; type: cell-based, Cryptococcus neoformans; settings: 37°C, 48 h, mean±SD; for Diameter of zone of inhibition: 10 μL of essential oil or active compound per disc
# Method in brief: (§1)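 Per CLSI M44-A2, modified. Strains were kept on SDA slants at 4°C and subcultured in SDB before use. 100 µl of cell suspension (1.5 × 10^8 cfu/ml) was spread on SDA. Plates got antifungal drug discs (10–20 µg/disc) or 8 mm paper discs soaked with 10 µl of oil or test compound, then incubated at 37°C for 48 h. Inhibition-zone diameter (mm) was recorded in triplicate as mean ± SD.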
# C. neoformans MTCC4424 [3] = assay: Broth microdilution MIC/MFC, MTCC4424; type: cell-based; settings: Cryptococcus neoformans; for MFC: MTCC4424
# [4] = system: CN and CN MTCC4424 strains; assay: Checkerboard test, text statements for both test strains; type: cell-based, Cryptococcus neoformans; settings: for Interaction with fluconazole: checkerboard, CN and CN MTCC4424
# C. neoformans CN = assay: Checkerboard microtiter test with fluconazole, CN; type: cell-based, Cryptococcus neoformans; settings: for MIC: Cryptococcus neoformans, 48 h, read-out: MIC of agent alone; for Lowering of own MIC: in combination with fluconazole, against CN
# C. neoformans MTCC4424 [5] = assay: Checkerboard microtiter test with fluconazole, MTCC4424; type: cell-based, Cryptococcus neoformans; settings: for MIC: Cryptococcus neoformans, MTCC4424, 48 h, read-out: MIC of agent alone
# [6] = system: Cryptococcus neoformans test strains (CN and CN MTCC4424); assay: Broth microdilution, text statements for both test strains; type: cell-based
# Cytotoxicity = type: cell-based; settings: red blood cell suspension (4% RBC from defibrinated blood), pH 7
# [7] = system: Cryptococcus neoformans test strains (CN and CN MTCC4424); assay: Disc diffusion, text statements for both test strains; type: cell-based; settings: oils/compounds, against the test strains
# Method in brief: as §1
# [8] = system: C. neoformans (clinical isolate CN); assay: Disc diffusion assay, clinical isolate CN; type: cell-based, Cryptococcus neoformans; settings: 37°C, 48 h, mean±SD; for Diameter of zone of inhibition: 10 μL of essential oil or active compound per disc
# Method in brief: as §1
# red blood cell (RBC) = assay: Cytotoxicity; type: cell-based; settings: 0.1% (v/v) Triton X-100
# [9] = CD-FLC combination (cinnamaldehyde + fluconazole)
# [10] = EL-FLC combination (eugenol + fluconazole)
# [11] = Cryptococcus neoformans, MTCC4424, read-out: MIC, oils/compounds, against the test strains
# [12] = oils/compounds, against the test strains
MIC ([1]; 48 h) [µg/mL],Reduction of MICs in combination with fluconazole [4],MIC ([1]; 24 h) [µg/mL],"MIC [6, 11] [µg/mL]","MIC [6, 12] [µg/mL]","MIC (C. neoformans MTCC4424 [3]; MTCC4424, 24 h) [µg/mL]",Compound,MFC [1] [µg/mL],MFC (C. neoformans MTCC4424 [3]) [µg/mL],Diameter of zone of inhibition (C. neoformans MTCC4424 [2]) [mm],"hemolysis at 2 h, 25 μg/mL (Cytotoxicity) [%]","hemolysis at 2 h, 50 μg/mL (Cytotoxicity) [%]","hemolysis at 2 h, 100 μg/mL (Cytotoxicity) [%]","hemolysis at 2 h, 200 μg/mL (Cytotoxicity) [%]","hemolysis at 2 h, 400 μg/mL (Cytotoxicity) [%]","hemolysis at 2 h, 800 μg/mL (Cytotoxicity) [%]","hemolysis at 2 h, 1600 μg/mL (Cytotoxicity) [%]","hemolysis at 2 h, 3200 μg/mL (Cytotoxicity) [%]",Interaction with fluconazole [4],zone of inhibition [7] [mm],Diameter of zone of inhibition [8] [mm],other results
128,up to 32 fold,,,,,"OC(Cn1cncn1)(Cn1cncn1)c1ccc(F)cc1F [FLC, Fluconazole, reference compound]",256,32,,,,,,,,,,,,,"Diameter of the zone of inhibition (C. neoformans MTCC4424 [2]; antifungal drugs 10 μg/disc): 14.33±1.24 mm; MIC (C. neoformans MTCC4424 [3]; MTCC4424, 48 h): 8 µg/mL; MIC of agent in combination (C. neoformans CN; [9]): 8 µg/mL; MIC (C. neoformans CN): 128 µg/mL; MIC of agent in combination (C. neoformans CN; [10]): 8 µg/mL; MIC of agent in combination (C. neoformans MTCC4424 [5]; [9]): 1 µg/mL; MIC (C. neoformans MTCC4424 [5]): 8 µg/mL; MIC of agent in combination (C. neoformans MTCC4424 [5]; [10]): 1 µg/mL"
,up to 8 fold,800,400 to 1600,400 to 1600,1600,"CC(C)=CCCC(C)=CC=O (mixture of isomers) [CT, Citral]",,,22.66±1.24,1.78 ± 0.16,2.86 ± 0.15,3.8 ± 0.18,4.29 ± 0.12,4.51 ± 0.13,5.98 ± 0.21,6.96 ± 0.1,17.6 ± 1.04,less synergistic; also recorded: synergy,> 15,25.33±2.05,
,up to 32 fold,200,200,100 to 200,200,"C=CCc1ccc(O)c(OC)c1 [EL, Eugenol]",,,40.33±1.69,1.65 ± 0.14,1.98 ± 0.09,3.02 ± 0.08,3.72 ± 0.16,4.26 ± 0.16,4.78 ± 0.25,5.6 ± 0.63,19 ± 0.3,synergistic interaction,> 15,22.66±1.24,MIC (C. neoformans CN): 200 µg/mL; MIC of agent in combination (C. neoformans CN; [10]): 12.50 µg/mL; FICI (C. neoformans CN; combination with fluconazole): 0.187; Lowering of own MIC (C. neoformans CN): 8 folds; MIC (C. neoformans MTCC4424 [5]): 200 µg/mL; MIC of agent in combination (C. neoformans MTCC4424 [5]; [10]): 12.50 µg/mL
,,,,,,Triton X-100 [reference compound],,,,,,,,,,,,,,,hemolysis (positive control) (red blood cell (RBC)): 100%
0.25,,,,,,"CC(=O)N1CCN(c2ccc(OCC3COC(Cn4ccnc4)(c4ccc(Cl)cc4Cl)O3)cc2)CC1 (stereo not drawn) [KTC, Ketoconazole]",0.5,128,,,,,,,,,,,,,"MIC (C. neoformans MTCC4424 [3]; MTCC4424, 48 h): 64 µg/mL; Diameter of the zone of inhibition ([8]; antifungal drugs 10 μg/disc): 19.33±1.24 mm"
,up to 8 fold,400,400 to 1600,400 to 1600,800,"CC(C)=CCC/C(C)=C/CO [GR, Geraniol]",,,19.33±1.24,1.33 ± 0.17,2.16 ± 0.25,2.31 ± 0.26,2.87 ± 0.23,3.36 ± 0.18,3.85 ± 0.11,4.74 ± 0.34,14.3 ± 0.23,synergy,> 15,19.33±1.24,

Compound,MIC ([1]; 48 h) [µg/mL],Reduction of MICs in combination with fluconazole [4],MIC ([1]; 24 h) [µg/mL],"MIC [6, 11] [µg/mL]","MIC [6, 12] [µg/mL]","MIC (C. neoformans MTCC4424 [3]; MTCC4424, 24 h) [µg/mL]",MFC [1] [µg/mL],MFC (C. neoformans MTCC4424 [3]) [µg/mL],Diameter of zone of inhibition (C. neoformans MTCC4424 [2]) [mm],"hemolysis at 2 h, 25 μg/mL (Cytotoxicity) [%]","hemolysis at 2 h, 50 μg/mL (Cytotoxicity) [%]","hemolysis at 2 h, 100 μg/mL (Cytotoxicity) [%]","hemolysis at 2 h, 200 μg/mL (Cytotoxicity) [%]","hemolysis at 2 h, 400 μg/mL (Cytotoxicity) [%]","hemolysis at 2 h, 800 μg/mL (Cytotoxicity) [%]","hemolysis at 2 h, 1600 μg/mL (Cytotoxicity) [%]","hemolysis at 2 h, 3200 μg/mL (Cytotoxicity) [%]",Interaction with fluconazole [4],zone of inhibition [7] [mm],Diameter of zone of inhibition [8] [mm],other results
"O=C/C=C/c1ccccc1 [CD, Cinnamaldehyde]",,up to 32 fold,100,100,100 to 200,100,,,45.66±2.49,1.84 ± 0.19,2.87 ± 0.07,3.39 ± 0.12,3.96 ± 0.05,4.4 ± 0.17,5.06 ± 0.2,6.22 ± 0.19,18.1 ± 0.4,synergistic interaction,> 15,48.33±3.39,MIC of agent in combination (C. neoformans CN; [9]): 12.50 µg/mL; MIC (C. neoformans CN): 100 µg/mL; Lowering of own MIC (C. neoformans CN): 8 folds; MIC of agent in combination (C. neoformans MTCC4424 [5]; [9]): 12.50 µg/mL; MIC (C. neoformans MTCC4424 [5]): 100 µg/mL
"CCC(C)n1ncn(-c2ccc(N3CCN(c4ccc(OCC5COC(Cn6cncn6)(c6ccc(Cl)cc6Cl)O5)cc4)CC3)cc2)c1=O (stereo not drawn) [ITC, Itraconazole]",64,,,,,,128,256,,,,,,,,,,,,,"MIC range (resistance to azoles) ([6]; antifungal drugs, both test strains): 64 to 256 µg/mL; MIC (C. neoformans MTCC4424 [3]; MTCC4424, 48 h): 128 µg/mL"
